Test results published in ChEMBL document CHEMBL4354867, “Validation and Characterization of Five Distinct Novel Inhibitors of Human Cytomegalovirus” (J Med Chem, 2020).
Active and inactive are the calls of the source. The calls are words filed in the database; no cut-off is given here.

Columns and labels:
Human betaherpesvirus 5 [1] = experiment: Antiviral activity against GCV-resistant HCMV Towne infected in human HFF cells assessed as reduction in plaque formation treated with compound following viral infection and incubated for 8 to 10 days by crystal violet staining based assay; assay type: functional, organism-based; conditions: Human betaherpesvirus 5, strain Towne
Human betaherpesvirus 5 [2] = experiment: Antiviral activity against HCMV Towne infected in human HFF cells assessed as reduction in viral DNA yields in the supernatant at 2 uM treated with compound following viral infection at MOI of 0.1 PFU/cell by US17 real time PCR analysis; assay type: functional, organism-based; conditions: strain Towne
In short: (§1)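 At set time points supernatants were harvested and cells lysed for DNA. Cell-associated viral DNA and supernatant viral DNA quantified by real-time PCR targeting a 151-bp conserved US17 region.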

Human betaherpesvirus 5 [3] = experiment: (§2) Antiviral activity against pp28-luciferase expressing HCMV Towne infected in human HFF cells assessed as reduction in viral replication treated with compound at 24 hrs post viral infection at MOI of 1 PFU/cell and measured after 3 days by luciferase reporter gene assay; assay type: functional, organism-based; conditions: strain Towne
In short: (§3)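 Time-of-addition in HFFs infected with HCMV Towne (MOI 1). Add-on: compound added at 0, 6, 24 or 48 hpi. Removal: compound added right after infection and washed out after 0, 6, 24 or 48 h. Luciferase read at 72 hpi.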

Human betaherpesvirus 5 [4] = experiment: (§4) Antiviral activity against pp28-luciferase harboring UL97 C607Y mutant expressing GCV-resistant HCMV Towne infected in human HFF cells assessed as reduction in viral replication at 0.5 to 3 uM treated with compound following viral infection at MOI of 0.1 PFU/cell and measured at 72 hrs post infection by luciferase reporter gene assay; assay type: functional, organism-based; conditions: strain Towne
In short: (§5)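 HFFs infected with GCV-resistant pp28-luciferase Towne (MOI 0.1), then treated with a compound dilution series. Luciferase, driven by the UL99 late promoter, read in cell lysates at 72 hpi. Data are mean ± SD of triplicates from a single experiment.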

Human betaherpesvirus 5 [5] = experiment: Inhibition of viral protein expression in HCMV Towne infected in human HFF cells assessed as reduction in pp65 expression at 0.1 to 10 uM treated with compound following viral infection at MOI of 1 PFU/cell measured at 72 hrs post infection by Western blot analysis; assay type: functional, organism-based; conditions: strain Towne
In short: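 Lysates taken at 72 hpi, equal protein run on SDS-PAGE and transferred to PVDF. Immunoblot for viral proteins (IE1/2, UL84, UL44, pp65) with β-actin as loading reference, chemiluminescent detection.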

Human betaherpesvirus 5 [6] = experiment: as §2, with “immediately after” for “at 24 hrs post”, “PFU/cell followed by compound washout after 6 hrs” for “PFU/cell”; assay type: functional, strain Towne; conditions: for Activity: strain Towne; in short: as §3
Human betaherpesvirus 5 [7] = experiment: Antiviral activity against HCMV Towne infected in human HFF cells assessed as reduction in plaque formation treated with compound following viral infection at MOI of 1 PFU/cell and measured at 10 days post-infection in presence of letermovir by crystal violet staining based assay; assay type: functional, organism-based; conditions: Human betaherpesvirus 5, strain Towne, 240 h
Human betaherpesvirus 5 [8] = experiment: Antiviral activity against HCMV TB40 infected in human HFF cells assessed as reduction in plaque formation at 0.1 to 3 uM treated with compound following viral infection at […] measured after 8 days by crystal violet staining analysis; assay type: functional, organism-based
In short: (§6)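 HFFs (2 × 10⁵/well) infected with HCMV TB40 at about 100 plaques/well for 90 min. Inoculum removed, then DMEM with 0.5% CMC, 4% FBS and compound added. Incubated at 37 °C; plaques stained with crystal violet and counted at 8 dpi. Experiment repeated three times; one representative shown.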

Human betaherpesvirus 5 [9] = experiment: Inhibition of viral protein expression in HCMV Towne infected in human HFF cells assessed as reduction in UL44 expression at 0.1 to 10 uM treated with compound following viral infection at MOI of 1 PFU/cell measured at 72 hrs post infection by Western blot analysis; assay type: functional, organism-based; conditions: strain Towne
In short: (§7)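 HFFs infected with HCMV Towne (MOI 1), then treated with compound. Lysates taken at 72 hpi, equal protein loaded on 8–10% Tris-glycine SDS-PAGE and transferred to PVDF. Primary antibodies overnight at 4 °C, HRP secondary, chemiluminescent detection; β-actin as loading control.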

[10] = Antiviral activity against Mouse Cytomegalovirus Smith (ATCC VR-1399) infected in mouse MEF cells assessed as reduction in plaque formation measured after 3 days by crystal violet staining based assay; assay type: functional, cell-based, Murine cytomegalovirus (strain Smith)
In short: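 Plaque reduction with MCMV Smith in mouse embryonic fibroblasts, with compound in a carboxymethylcellulose overlay. Assay ended at 3 days and plaques counted after crystal violet staining.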

Human gammaherpesvirus 4 = experiment: Antiviral activity against EBV infected in human AKATA cells assessed as reduction in IgG-induced lytic virus replication measured at 48 hrs post-lytic induction by qRT-PCR analysis; assay type: functional, organism-based
Human betaherpesvirus 5 [11] = experiment: Antiviral activity against HCMV TB40 infected in human HFF cells assessed as reduction in plaque formation treated with compound following viral infection and incubated for 8 to 10 days by crystal violet staining based assay; assay type: functional, organism-based; conditions: Human betaherpesvirus 5, TB40, HFF
Human betaherpesvirus 5 [12] = experiment: Antiviral activity against HCMV Towne infected in human HFF cells assessed as reduction in plaque formation treated with compound following viral infection and incubated for 8 to 10 days by crystal violet staining based assay; assay type: functional, organism-based; conditions: Human betaherpesvirus 5, strain Towne
Human betaherpesvirus 5 [13] = experiment: Inhibition of viral protein expression in HCMV Towne infected in human HFF cells assessed as reduction in UL84 expression at 0.1 to 10 uM treated with compound following viral infection at MOI of 1 PFU/cell measured at 72 hrs post infection by Western blot analysis; assay type: functional, organism-based; conditions: strain Towne; in short: as §7
Human alphaherpesvirus 2 = experiment: Antiviral activity against HSV 2 infected in African green monkey Vero cells assessed as reduction in plaque formation incubated for 36 hrs by crystal violet staining based assay; assay type: functional, organism-based
In short: (§8)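 Plaque reduction in Vero cells: virus adsorbed 60 min, then compound added in a carboxymethylcellulose overlay. Plaques counted after 36 h by crystal violet staining.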

Human betaherpesvirus 5 [14] = experiment: Inhibition of viral protein expression in HCMV Towne infected in human HFF cells assessed as reduction in IE2 expression at 0.1 to 10 uM treated with compound following viral infection at MOI of 1 PFU/cell measured at 72 hrs post infection by Western blot analysis; assay type: functional, organism-based; conditions: strain Towne; in short: as §7
Human alphaherpesvirus 1 = experiment: Antiviral activity against HSV 1 infected in African green monkey Vero cells assessed as reduction in plaque formation incubated for 36 hrs by crystal violet staining based assay; assay type: functional, organism-based; in short: as §8
HFF = experiment: Cytotoxicity against human HFF cells assessed as reduction in cell viability incubated for 72 hrs or 10 days by MTT assay; assay type: cell-based
In short: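 MTT assay on uninfected cells exposed to compound for 72 h or 8–10 days, matching the antiviral assay durations. MTT (5 mg/mL stock in PBS) added, then 2–3 h at 37 °C. Formazan absorbance read at 560 nm.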

Human betaherpesvirus 5 [15] = experiment: Antiviral activity against HCMV Towne infected in human HFF cells assessed as reduction in viral DNA replication at 2 uM treated with compound following viral infection at MOI of 0.1 PFU/cell by US17 real time PCR analysis; assay type: functional, organism-based; conditions: strain Towne; in short: as §1
Human betaherpesvirus 5 [16] = experiment: Antiviral activity againstpp28-luciferase expressing HCMV Towne infected in human HFF cells assessed as reduction in viral replication treated with compound following viral infection at MOI of 1 PFU/cells measured after 3 days in presence of GCV by luciferase reporter gene assay; assay type: functional, organism-based; conditions: Human betaherpesvirus 5, strain Towne, 72 h
In short: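 HFFs in 96-well plates were infected with pp28-luciferase Towne HCMV, in which luciferase is driven by the UL99 late promoter, at MOI 1. A dose-response of each drug alone gave its EC₅₀. Combinations started at twice each EC₅₀ in DMEM with 4% FBS, followed by two-fold serial dilutions, and were added after infection. Luciferase was read in cell lysates at 72 hpi. The Bliss ratio is observed over expected inhibition.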

Human betaherpesvirus 5 [17] = experiment: Antiviral activity against HCMV Towne infected in human HFF cells assessed as reduction in viral DNA yields in the supernatant at 5 uM treated with compound following viral infection at MOI of 0.1 PFU/cell by US17 real time PCR analysis; assay type: functional, organism-based; conditions: strain Towne; in short: as §1
Human betaherpesvirus 5 [18] = experiment: as §4, with “1” for “0.5”, “5” for “3”; assay type: functional, organism-based; conditions: strain Towne; in short: as §5
Human betaherpesvirus 5 [19] = experiment: Antiviral activity against HCMV TB40 infected in human HFF cells assessed as reduction in plaque formation at 0.75 to 10 uM treated with compound following viral infection at […] measured after 8 days by crystal violet staining analysis; assay type: functional, organism-based; in short: as §6
Human betaherpesvirus 5 [20] = experiment: Inhibition of viral protein expression in HCMV Towne infected in human HFF cells assessed as reduction in IE2 expression at 0.3 to 10 uM treated with compound following viral infection at MOI of 1 PFU/cell measured at 72 hrs post infection by Western blot analysis; assay type: functional, organism-based; conditions: strain Towne; in short: as §7
Human betaherpesvirus 5 [21] = experiment: Inhibition of viral protein expression in HCMV Towne infected in human HFF cells assessed as reduction in IE1 expression at 0.3 to 10 uM treated with compound following viral infection at MOI of 1 PFU/cell measured at 72 hrs post infection by Western blot analysis; assay type: functional, organism-based; conditions: strain Towne; in short: as §7
Human betaherpesvirus 5 [22] = experiment: Antiviral activity against HCMV Towne infected in human HFF cells assessed as reduction in viral DNA replication at 5 uM treated with compound following viral infection at MOI of 0.1 PFU/cell by US17 real time PCR analysis; assay type: functional, organism-based; conditions: strain Towne; in short: as §1
Human betaherpesvirus 5 [23] = experiment: Antiviral activity against HCMV Towne infected in human HFF cells assessed as reduction in viral DNA yields in the supernatant at 1.5 uM treated with compound following viral infection at MOI of 0.1 PFU/cell by US17 real time PCR analysis; assay type: functional, organism-based; conditions: strain Towne; in short: as §1
Human betaherpesvirus 5 [24] = experiment: Inhibition of viral protein expression in HCMV Towne infected in human HFF cells assessed as reduction in IE1 expression at 0.1 to 10 uM treated with compound following viral infection at MOI of 1 PFU/cell measured at 72 hrs post infection by Western blot analysis; assay type: functional, organism-based; conditions: strain Towne; in short: as §7
Human betaherpesvirus 5 [25] = experiment: Antiviral activity against HCMV Towne infected in human HFF cells assessed as reduction in viral DNA replication at 1.5 uM treated with compound following viral infection at MOI of 0.1 PFU/cell by US17 real time PCR analysis; assay type: functional, organism-based; conditions: strain Towne; in short: as §1
[26] = human gammaherpesvirus 4, 48 h, read-out: EC50

Compound	EC50 (Human betaherpesvirus 5 [1]) [nM]	Activity (Human betaherpesvirus 5 [3])	Activity (Human betaherpesvirus 5 [4])	inhibition (Human betaherpesvirus 5 [5])	EC50 (Human betaherpesvirus 5 [7]) [nM]	Activity (Human betaherpesvirus 5 [8])	inhibition (Human betaherpesvirus 5 [9])	EC50 (Human betaherpesvirus 5 [11]) [nM]	EC50 (Human betaherpesvirus 5 [12]) [nM]	inhibition (Human betaherpesvirus 5 [13])	inhibition (Human betaherpesvirus 5 [14])	CC50 (HFF) [nM]	EC50 (Human betaherpesvirus 5 [16]) [nM]	Activity (Human betaherpesvirus 5 [6])	EC50 ([10]; mef)	EC50 (Human gammaherpesvirus 4; [26]) [nM]	EC50 (Human alphaherpesvirus 2; vero)	EC50 (Human alphaherpesvirus 1; vero)	other results
CCc1ccc(NC(=O)[C@H](Cc2c[nH]c3ccccc23)NC(=O)[C@@H]2Cc3ccccc3CN2)cc1	170	inactive	Active	Active	140	Active	Active	340	640	Active	Active	86000	550	–	–	–	–	–	Activity (Human betaherpesvirus 5 [2]): Active; inhibition (INH) (Human betaherpesvirus 5 [6]): 100%; EC50 ([10]; Murid betaherpesvirus 1, ATCC VR-1399, MEF, 72 h, read-out: EC50): 11700 nM; EC50 (Human gammaherpesvirus 4): Not Active; EC50 (Human alphaherpesvirus 2; Human alphaherpesvirus 2, Vero, 36 h, read-out: EC50): 1300 nM; EC50 (Human alphaherpesvirus 1; Human alphaherpesvirus 1, Vero, 36 h, read-out: EC50): 1780 nM; Activity (Human betaherpesvirus 5 [15]): Active
CCN1CCN(CCCNC(=O)c2ccc3c(c2)sc2nc(-c4ccc(OC)cc4)cn23)CC1	840	inactive	–	–	610	–	–	1210	850	–	–	70900	690	Active	Not Active	1920	Not Active	Not Active	Activity (Human betaherpesvirus 5 [17]): Active; Activity (Human betaherpesvirus 5 [18]): Active; Activity (Human betaherpesvirus 5 [19]): Active; inhibition (Human betaherpesvirus 5 [20]): Active; inhibition (Human betaherpesvirus 5 [21]): Active; Activity (Human betaherpesvirus 5 [22]): Active
Nc1c(S(=O)(=O)c2cccs2)c2nc3ccccc3nc2n1Cc1ccccc1	260	inactive	Active	Active	130	Active	Active	330	390	Active	Active	> 250000	570	Active	Not Active	> 10000	Not Active	Not Active	Activity (Human betaherpesvirus 5 [23]): Active; inhibition (Human betaherpesvirus 5 [24]): Active; Activity (Human betaherpesvirus 5 [25]): Active
